Experimental data of several laboratories.
Read-out: cell growth or viability

N.N.[Cl][Pt][Cl] — GI50 (LoVo; ATP luminescence): 1.7 µg/mL
Cc1cccc(-n2ncc(Cl)c(Cl)c2=O)c1 — IC50 (NCI-H2122; resazurin; 96 h): 1.15 µM
O=c1c2ccccc2nc(S)n1-c1ccccc1 — viability (LoVo; LDH; 200 µg/mL; 24 h): 63%
CCCCCCCCCCCCCCCC[N+](C)(C)C — IC50 (LLC-PK1; MTT): 6 µM
COc1c2c(cc3c1OCO3)[C@]13C=C[C@H](OC)C[C@@H]1[N@](C2)C[C@H]3OC(=O)c1ccoc1 — IC50 (A2780; WST-1): > 10 µM
O=C(O)C(Cl)Cl — IC50 (LoVo; MTT; 72 h): > 50 µM
O=C(O)CCCc1ccc(N(CCCl)CCCl)cc1 — IC50 (A2780; CCK-8; 48 h): > 50 µM
O=c1ccc2ccc3occc3c2o1 — IC50 (RD; WST-1; 48 h): 12.9 µM
c1ccc2c(c1)[I+]c1ccccc1-2 — IC50 (Caco-2; trypan blue; 48 h): ~0.01 µM
COc1c2c(cc3c1OCO3)[C@]13C=C[C@H](OC)C[C@@H]1[N@](C2)C[C@H]3OC(=O)c1ccco1 — IC50 (A2780; WST-1): > 10 µM
O=c1ccc2cc3ccoc3cc2o1 — IC50 (RD; WST-1; 48 h): 28.3 µM
